# From PubChem BioAssay
# The list is not random: actives were taken first. Their share in the collection is about 2.5%.
# Tb hexokinase: Trypanosoma brucei hexokinase 1 inhibitors, primary screen, biochemical, G6PDH-coupled NADH absorbance, MLSCN library. AID 1430, 2008. recombinant TbHK1, G6PDH-coupled NADH A340. inhibition, % at 10 µM. actives 0.11% (n = 220,000). hexokinase 1 [Trypanosoma brucei];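 active means inhibition of 50% or more in the single-dose primary screen; inactive means inhibition below 50%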
# PGE2 EP2 inh: human EP2 receptor antagonists, primary screen, TR-FRET cAMP, C6 glioma cells. C6 glioma cells expressing human EP2; cells stimulated with saturating PGE2. inhibition, % at 25 µM. actives 0.52% (n = 260,000). AID 1422, 2008;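 active means percent inhibition above 40 after rounding to a whole number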;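 further: rat C6 glioma host cells with rolipram phosphodiesterase inhibitor present; the protocol text gives 20 µM as final concentration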
# Target sequence (P43116 whole entry, looked up): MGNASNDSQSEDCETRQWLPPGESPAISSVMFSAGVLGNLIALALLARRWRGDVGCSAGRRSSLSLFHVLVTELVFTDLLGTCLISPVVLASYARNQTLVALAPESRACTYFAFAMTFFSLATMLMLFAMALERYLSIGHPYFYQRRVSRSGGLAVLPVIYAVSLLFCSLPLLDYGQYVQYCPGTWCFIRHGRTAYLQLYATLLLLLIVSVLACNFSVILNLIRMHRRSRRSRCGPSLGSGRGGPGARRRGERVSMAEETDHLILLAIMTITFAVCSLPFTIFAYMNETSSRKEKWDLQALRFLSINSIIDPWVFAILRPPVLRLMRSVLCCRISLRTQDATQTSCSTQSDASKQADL
# PHOSPHO1 inh: PubChem AID 1565; Phosphoethanolamine/phosphocholine phosphatase (Homo sapiens), Q8TCT1; actives 1.1% (n = 290,000); inhibition, % at 13.3 µM; recombinant PHOSPHO1, absorbance phosphatase assay; in the data active means inhibition above about 60%
# Target sequence (Q8TCT1 whole entry, looked up): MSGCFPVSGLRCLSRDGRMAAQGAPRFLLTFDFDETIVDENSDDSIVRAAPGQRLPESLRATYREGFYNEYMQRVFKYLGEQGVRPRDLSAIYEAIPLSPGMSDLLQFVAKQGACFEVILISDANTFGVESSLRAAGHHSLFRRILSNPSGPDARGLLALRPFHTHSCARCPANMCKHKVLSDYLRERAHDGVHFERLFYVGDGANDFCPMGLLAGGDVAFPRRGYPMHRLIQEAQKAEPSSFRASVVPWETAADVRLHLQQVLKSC
# HKDC1 inh: HKDC1 hexokinase inhibitors, primary screen, biochemical, fluorescence, uHTS. recombinant HKDC1, G6PDH/diaphorase resazurin coupled fluorescence. inhibition, % at 20 µM. actives 0.16% (n = 340,000). AID 493160, 2011;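 active means inhibition above about 35% when tested at 20 µM, limit read from the data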;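 further: plate controls were DMSO wells with enzyme for no effect and DMSO wells lacking enzyme for full effect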
#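 Material: recombinant HKDC1 hexokinase; Amount: HKDC1 at 5 µg/mL; Medium: Tris pH 8.0 buffer with MgCl2, Tween-20, BSA, BME; Schedule: 90 min reaction incubation at room temperature, dark; Technique: coupled resazurin fluorescence, excitation 525 nm, emission 613 nm.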
# PfG6PD inh: PfG6PD enzyme inhibitors, primary screen, biochemical, fluorescence intensity, uHTS; AID 504690, 2011; inhibition, % at 20 µM; PfGluPho enzyme, NADPH resazurin-diaphorase fluorescence; actives 0.78% (n = 350,000);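 active means inhibition reaching at least a set limit at 20 µM in the primary screen, cut at about 59% in these data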;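 further: 0% = DMSO wells with substrate and 100% = DMSO wells lacking glucose-6-phosphate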
# EP2 modulator: EP2 receptor modulators, cAMP readout, primary screen, cell-based, HTRF cAMP, PGE2 stimulation; induction, % at 25 µM; EP2-expressing cells, cAMP HTRF FRET, PGE2 co-stimulation; Prostaglandin E2 receptor EP2 subtype (Homo sapiens), P43116; actives 0.83% (n = 260,000);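 active means compounds whose cAMP rise, as percent of the full-agonist control response, exceeds 60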;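 further: rat C6 glioma line stably carrying human EP2 under a CMV promoter; the protocol text gives 20 µM as final concentration; 100% = response of wells given 1 µM PGE2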
# * marks the source's active call; other numbers are inactive results; / = not tested or not shown; ! = not active in a repeat.
SMILES,Tb hexokinase,PGE2 EP2 inh,PHOSPHO1 inh,HKDC1 inh,PfG6PD inh,EP2 modulator
CCCc1nn(CC(=O)NC2CCC2)c(=O)c2cc3ccsc3n12,/,/,/,/,/,-44
COC(=O)Cn1ncn2c(cc3oc(C)cc32)c1=O,-2,12,66*,-3,-14,-23
C=COCCNC(=O)Cn1nc(C)n2c(cc3ccsc32)c1=O,/,/,/,/,/,-7
O=C(Nc1c(C(=O)C2CC2)oc2ccccc12)c1ccc(Cl)cc1,-3,5,21,-2,-2,64*
O=C(CNCC1CCCO1)Nc1ccccc1N1CCCCCC1 (stereo not drawn),3,4,37,2,4,62*
COC(=O)c1ccc(CSc2nc3ccc(C)cc3[nH]2)o1,0,11,76*,2,16,-37
Cc1ccc(CN(CCCN2CCOCC2)Cc2ccc3c(c2)n(C)c(=O)n3C)o1,/,7,/,/,/,4
Cc1cc(C(=O)CSc2nnc(-c3ccccc3F)o2)c(C)n1Cc1cccs1,-3,5,90*,-2,29,23
O=C1c2ccccc2C(Nc2ccc(F)c(Cl)c2)N1Cc1ccco1 (stereo not drawn),0,13,-9,10,7,33
O=C(NCCSCc1ccco1)Nc1ccccc1,10,4,74*,1,20,-21
O=c1c(CN(CCCn2ccnc2)CC2CC=CCC2)coc2ccccc12 (stereo not drawn),/,6,/,/,/,-1
C=CCNC(=S)NNC(=O)c1ccc(OC(C)C)cc1,1,5,72*,-3,-8,16
CSCC[C@H](NC(=O)OC(C)(C)C)c1nnc(SCc2cccc(F)c2)o1,-15,22,74*,-2,10,36
NS(=O)(=O)c1ccc(N=Nc2c(O)c(C(=O)O)cc3ccccc23)cc1,-15,50*!,43,22,22,-24
Cc1ccc2[nH]c(CCN(C)C)c(CSCc3c(CCN(C)C)[nH]c4ccc(C)cc34)c2c1,/,127*,/,/,/,-155
CCN(c1cccc2ccccc12)S(=O)(=O)c1ccc(Cl)nc1,-3,3,25,3,14,65*
CC(=O)c1ccccc1C(=O)N1CCC(n2nccc2NC(=O)C2CC2)CC1,/,/,66*,-13,7,/
O=C(c1nc2ccc([N+](=O)[O-])cc2[nH]c1=O)[C@@H](O)c1ccc2c(c1)OCO2,/,50*,/,/,/,17
COc1ccc(C(=O)Nc2nnc(-c3ccco3)s2)cc1,-46,35,73*,-7,9,23
CCc1sc(-c2cc3ccccc3oc2=O)nc1-c1ccccc1,/,10,/,/,/,60
Cc1cc(C)c2c(N)c(S(=O)c3ccc(C(C)(C)C)cc3)sc2n1 (stereo not drawn),-10,4,106*,-2,9,4
COc1cccc(NC(=O)CSc2nc3cc4c(cc3cc2C)OCO4)c1,/,20,/,/,/,-36
C[C@]12CC[C@@H]3c4ccc(O)cc4CC[C@H]3[C@@H]1CC[C@@H]2O,0,12,-1,-5,-2,-63
CCc1nnc(NS(=O)(=O)c2ccc(NC(=S)NC(=O)/C=C/c3ccc(C(C)C)cc3)cc2)s1,7,3,0,0,-21,-17
O=C(c1ccco1)N(Cc1ccco1)c1nc(-c2ccccc2)cs1,/,10,/,/,/,78*
SMILES,Tb hexokinase,PGE2 EP2 inh,PHOSPHO1 inh,HKDC1 inh,PfG6PD inh,EP2 modulator
Cc1cc(Cc2cc(C)cc(C(C)(C)C)c2O)c(O)c(Cc2cc(C)cc(C(C)(C)C)c2O)c1,/,41*,/,/,/,7
O=c1ccc2cc(S(=O)(=O)N3CCOCC3)ccc2o1,5,9,-14,-7,-7,-1
CCOc1ccc(N(CC(=O)N2CCC(C(N)=O)CC2)S(C)(=O)=O)cc1,/,10,/,/,/,5
Cc1cc(C)c2[nH]c(=O)c(CN(CCN3CCOCC3)C(=O)Nc3ccc(F)cc3)cc2c1,/,12,/,/,/,11
CCN(c1ccccc1)S(=O)(=O)c1ccc(Cl)nc1,-1,16,6,-4,-2,26
CC(C)(C)N(Cc1ccccc1)C(=O)COC(=O)c1ccc(Br)o1,/,/,/,-3,-21,/
Cc1nc2sc(C(c3ccco3)N3CC(C)OC(C)C3)c(O)n2n1 (stereo not drawn),8,/,103*,-1,1,33
CCc1ccc2[nH]c(=O)c(C(c3nnnn3Cc3ccco3)N3CCC(C)CC3)cc2c1 (stereo not drawn),-12,3,6,0,17,61*
CNc1ncc(CN2CCC(CCc3ccccc3)CC2)cn1,/,10,/,/,/,-45
COc1ccccc1CNC(=O)C(C)n1cccc1C(=O)c1ccccc1 (stereo not drawn),/,/,64*,2,-16,/
CC1=NOC(=O)/C1=C\c1ccc(-c2ccc(Cl)c(C(=O)O)c2)o1,-11,7,13,-2,12,13
O=C(NCc1nc(-c2cccnc2)n[nH]1)c1cccs1,/,6,/,/,/,-49
O=C(C1CCC1)N1CCC[C@H]1Cn1nc(-c2ccc3c(c2)OCO3)ccc1=O,/,/,/,/,/,-13
C=CCOC(=O)C1=C(C)NC(SCC(=O)Nc2nccs2)=C(C#N)C1c1ccc(Cl)cc1 (stereo not drawn),1,23,67*,-3,-6,-16
Cc1cc(Cl)ccc1OCC(=O)Nc1ccccc1C(=O)N1CCOCC1,/,/,61*,-3,3,/
Cc1cc(C)n(CCN(C)C(=O)C2CCC(=O)N(CCc3cccc(F)c3)C2)n1 (stereo not drawn),/,/,64*,-8,5,/
CCC(O)CNC(=O)CCc1nnc(C2(c3ccc(Cl)cc3)CCC2)o1 (stereo not drawn),-8,16,60*,-6,-8,18
Cc1csc(NC(=O)c2ccc(S(=O)(=O)N(C)c3ccccc3)cc2)n1,-13,13,86*,8,11,-33
CCn1c(CN2CCCCCC2=O)nnc1SCc1cnc(-c2ccccc2)s1,0,6,62*,1,-1,-73
O=C(Nc1nnc(-c2ccccc2Cl)o1)c1nc2ccccc2s1,-16,91*,30,-10,-13,-61
Cc1cccc(NC(=O)C(=O)NCCN2CCOCC2)c1C,/,13,/,/,/,0
